# Shown are actives, neighbours in structure and some others; about 9.3% of the full set was active somewhere.
# D1 mod = allosterically modulates the human D1 dopamine receptor | P21728 | AID 641 | B-score at 10 µM | 58,000 compounds, 5.9% hits | HEK293 D1, CRE-luciferase, dopamine EC30 potentiation; actives deviate in either direction;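 active means luminescence count or its row- and column-corrected plate score outside the 99.7% band of the plate's sample wells, on either side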
# Ecoli WT expand = E. coli BW25113 growth inhibition, expanded screen; growth inhibition, % at 100 µM; 98,000 compounds, 0.15% hits; AID 710; OD600 absorbance;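 active means growth inhibition above about 50% at one test dose, limit read from the data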;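 further: growth measured after 20 h incubation at 37 °C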
# PostGolgi ctrl = growth of the yeast control strain, post-Golgi counter-screen; efflux-deficient yeast background strain, growth absorbance A615, 16 h; inhibition, % at 10 µM; 98,000 compounds, 5% hits
# PostGolgi yeast = growth inhibition of a yeast mutant, post-Golgi transport screen. post-Golgi transport phenotypic cell assay. inhibition, % at 10 µM. 98,000 compounds, 0.9% hits. AID 739;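 further: yeast cells grown in 1536-well plates; yeast grown about 18 h at 30C before absorbance read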
# Ecoli tolC = blocks growth of E. coli BW25113 tolC mutant; OD615; growth inhibition, % at 10 µM (by protocol); 65,000 compounds, 2.2% hits;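 active means growth inhibition at or above a cutoff equal to the mean over every tested compound plus 3 SD, cut at about 60% in these data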;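 further: growth measured after 20 h incubation at 37 °C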
#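 Test system – E. coli BW25113 ΔtolC::kan, tolC deletion mutant strain · Detection – OD at 615 nm · Buffer or medium – LB with kanamycin 50 µg/mL · Times – 20 h compound exposure of bacteria at 37 °C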
# hDAT+cocaine = changed human dopamine transporter uptake under cocaine IC80; 110,000 compounds, 1.3% hits; LLC-PK1 hDAT cells, [14C]-dopamine uptake with cocaine IC80; actives deviate in either direction; B-score at 10 µM; Q01959;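 active means Z score or B-score, a plate-position-corrected score, falls beyond the plate's 99.7% confidence bounds, in either direction; inactive means both scores lie inside the 99.7% bounds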;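 further: scored against the spread of the other compound wells on the same plate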
# Target sequence (Q01959 whole entry, looked up): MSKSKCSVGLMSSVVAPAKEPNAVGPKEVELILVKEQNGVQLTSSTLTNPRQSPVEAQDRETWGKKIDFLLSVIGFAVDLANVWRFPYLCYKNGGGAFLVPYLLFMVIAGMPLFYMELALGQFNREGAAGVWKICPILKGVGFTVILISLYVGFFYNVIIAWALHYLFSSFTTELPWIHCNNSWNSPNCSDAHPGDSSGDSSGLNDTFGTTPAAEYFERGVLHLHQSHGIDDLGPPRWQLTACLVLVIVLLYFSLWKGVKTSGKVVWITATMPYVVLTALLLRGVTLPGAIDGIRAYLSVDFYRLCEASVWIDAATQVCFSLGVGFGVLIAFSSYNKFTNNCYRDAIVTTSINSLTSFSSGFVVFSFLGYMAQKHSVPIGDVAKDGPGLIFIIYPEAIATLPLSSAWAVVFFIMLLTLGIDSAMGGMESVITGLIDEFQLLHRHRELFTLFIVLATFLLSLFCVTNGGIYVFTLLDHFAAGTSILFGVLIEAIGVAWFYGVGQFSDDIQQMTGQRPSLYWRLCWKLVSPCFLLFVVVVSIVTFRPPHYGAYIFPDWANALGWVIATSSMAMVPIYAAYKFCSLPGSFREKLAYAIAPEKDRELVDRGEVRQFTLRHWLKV
# An asterisk follows results filed as active; · = not tested or not shown. Unless noted, no stated cut-off is given here; in the data, active means inhibition above about 30%; inactive means the rest.
SMILES,D1 mod,Ecoli WT expand,PostGolgi ctrl,PostGolgi yeast,Ecoli tolC,hDAT+cocaine
Cc1nc2ncnn2c(N2CCN(c3cccc(C(F)(F)F)c3)CC2)c1C,-1.1,7,19,2,42,0.69
CC(C)Cn1c(SCc2nc3ccccc3c(=O)[nH]2)nc2ccccc2c1=O,·,-13,1,-14,·,0.98
CC(C)C(=O)N1C2CCC1CC(O)(c1ccc(F)cc1)C2 (configuration not stated),·,-5,-1,0,·,-0.0077
Cc1cc(C)nc(NCCCc2ccccc2)n1,·,0,7,-2,12,0.061
CC(=O)C1=C(C)N=c2s/c(=C/c3ccc4c(c3)OCO4)c(=O)n2C1c1ccc(N(C)C)cc1 (configuration not stated),0.29,·,·,·,-1,·
Cc1cc(C)c(S(=O)(=O)n2nc(C)c(Br)c2C)c(C)c1,0.4,·,·,·,-8,·
CCOC(=O)c1c(NC(=O)CSc2nnnn2-c2ccccc2)sc2c1CCC(C)C2 (configuration not stated),·,-22,5,-6,·,·
CCC(C)(C)NC(=O)CN(C(=O)CCC(=O)Nc1ccccn1)c1ccc(F)c(Cl)c1,·,2,1,41*,·,-0.028
O=C(/C(=C/c1ccccc1)c1ccccc1)N1CCCCC1,·,6,9,-5,·,0.41
CCOC(=O)c1cc(C#N)c(Oc2cccc(C(F)(F)F)c2)nc1-c1ccccc1,·,-4,9,-3,·,0.00014
Cc1cc(-c2cc(C(=O)NCc3ccccc3)on2)nc(NC2CCCC2)n1,·,·,·,·,·,-0.29
CC(=O)Nc1nc(C)nc(-c2ccccc2)c1C(C)=O,2.5,-7,-2,-1,-16,-0.1
CC(C)Cn1c(-c2ccccc2F)n[nH]c1=S,-0.93,9,33*,8,6,-0.5
CCOC(=O)N1CCC(Nc2nc3ccccc3nc2NS(=O)(=O)c2ccc(Cl)cc2)CC1,-1.7,0,12,3,80*,-1.7
CC(C)(C)OC(=O)N1CC=C2C(C#N)=C(N)C(C#N)(C#N)[C@H](c3cccnc3)[C@H]2C1,-0.042,7,-5,23,3,-0.051
COc1ccc(Br)cc1C(=O)Nc1cccc(NC(=O)c2ccco2)c1,-0.51,-12,49*,3,36,-0.4
COc1ccc(-c2onc(C)c2-c2ccc(C(=O)OC(C)C)o2)c(O)c1,1.7,-3,37*,0,100*,0.055
Cc1ccc(C2c3c(oc4ccccc4c3=O)C(=O)N2c2nnc(C(C)C)s2)o1 (configuration not stated),0.24,-3,10,7,10,-0.87
CN1C(=O)C2(Oc3ccccc3C3CC(c4ccccc4)=NN32)c2ccccc21 (configuration not stated),·,-11,51*,-6,·,0.13
O=C(O)C1CCCCC1C(=O)Nc1ccccc1F (configuration not stated),-0.24,1,42*,-12,-9,0.42
O=C(NCc1ccco1)c1cccn2c(=O)c3sccc3nc12,5*,·,·,·,20,1.1
O=C(CCSc1nc(-c2ccco2)cc(C(F)(F)F)n1)N1CCN(c2ccccn2)CC1,-1.2,-27,30*,5,60,0.039
CN(Cc1ccccc1)C1CC(=O)N(c2ccc(C(=O)O)cc2)C1=O (configuration not stated),-0.74,-6,42*,-2,-12,-0.47
Cc1cc(C)n(-c2nc(NC(C)C)nc(NC(C)C)n2)n1,1.9,17,18,-19,88*,0.1
COC(=O)c1cc(OC)c(OC)cc1NC(=O)c1oc2ccccc2c1C,0.82,·,·,·,-9,·
SMILES,D1 mod,Ecoli WT expand,PostGolgi ctrl,PostGolgi yeast,Ecoli tolC,hDAT+cocaine
CCCCOC(=O)CSC1=C(C#N)C(c2ccc3c(c2)OCO3)CC(=O)N1 (configuration not stated),·,-8,47*,·,9,-1.7
CC1=C(C)/C(=N/OC(=O)c2cccc([N+](=O)[O-])c2)C=CC1=O,·,·,·,·,·,0.3
O=C(NCCc1ccccc1)C1CCN(S(=O)(=O)c2cccc3nsnc23)CC1,-0.5,1,14,-1,-32,-0.13
CCOC(=O)C1=C(C)N=c2s/c(=C3/C(=O)Nc4ccccc43)c(=O)n2C1c1ccc(C)cc1 (configuration not stated),·,·,·,·,·,-0.0098
C/C(=N\NC(=O)c1cccc(F)c1)c1ccc(Br)s1,·,-5,0,-4,·,-0.95
COc1cc2c(cc1NC(=O)CSc1nnc(Cc3cccs3)n1Cc1ccco1)oc1ccccc12,·,-4,33*,1,·,-0.017
Cc1ccc2oc(-c3ccc(NC(=O)c4cccnc4)cc3)nc2c1,-0.093,-2,66*,-7,10,-0.36
CCOC(=O)C1CCCCN1C(=O)CCc1c(C)nc2cc(-c3ccccc3)nn2c1C (configuration not stated),-3.5,-4,77*,3,17,·
N#Cc1ccccc1CSc1nc(N2CCCCC2)nc(N2CCCCC2)n1,0.087,-24,2,-3,7,1.1
CCN(CC)c1ncn(Cc2c(Cl)cccc2Cl)c2ncnc1-2,·,-5,34*,-36,·,-0.012
CCc1cc(=O)oc2cc(OC(C)C(=O)O)c(Cl)cc12 (configuration not stated),-4.2*,2,-5,3,-16,-0.48
Cc1cc2ccccc2n2c(SCC(=O)N3CCc4ccccc4C3)nnc12,·,·,·,·,·,0.044
Cc1ccc(CNC(=O)CCSCCC(=O)NCc2ccc(C)cc2)cc1,·,-4,-4,-8,·,-0.44
N#CC1=C(SCC(=O)NC23CC4CC(CC(C4)C2)C3)NC(=O)C(C#N)C12CCCCC2 (configuration not stated),-0.44,-6,6,-5,86*,-0.83
O=C(Nc1cc(C(F)(F)F)cc(C(F)(F)F)c1)c1ccc(Cn2cc(C(F)(F)F)ccc2=O)cc1,·,4,-3,9,·,·
Cc1cc(NC(=O)CSc2nnc(-c3ccoc3C)o2)no1,1.3,-3,10,8,-3,2.6*
CCOC(=O)C1CCN(C(=O)c2c(-c3c(Cl)cccc3Cl)noc2C)CC1,0.61,-7,8,33*,-13,-0.18
CC(=O)NCCn1c(SCc2ccc(C)cc2)nc2ccccc2c1=O,·,-9,34*,3,·,-0.59
C=CCOc1ccc(CNc2nccs2)cc1OCC,·,·,·,·,·,0.76
CCOC(=O)c1c(-c2ccc(C)o2)csc1NC(=O)CSc1ncn[nH]1,·,3,34*,1,·,0.72
O=c1[nH]nc(Sc2ncnc3sccc23)n1CCc1ccccc1,-1.7,4,12,-3,17,·
COC(=O)C1=C(NC(=O)c2cccc(C)c2)CCS1,·,·,·,·,5,·
C/C=C\C(=O)Nc1cccc(C2=NOC3(C2)C[C@H](C(N)=O)N(C(=O)[C@H]2CCC(=O)N2)C3)c1 (some centres not stated),·,·,·,·,·,-0.03
CCOC(=O)c1cccc(NC(=O)CSc2nnc(C)n2Cc2ccccc2)c1,0.42,11,8,3,12,3.3*
CC(=O)NC1=NN(C(C)=O)C(C)(CS(=O)(=O)c2ccc3ccccc3c2)S1 (configuration not stated),·,·,·,·,·,-0.033
FC(F)(F)c1cccc(N2CCN(c3nnnn3-c3ccccc3)CC2)c1,2.1,1,2,-1,69*,-0.018
Cc1ccc2oc(-c3ccc(NC(=O)CC(C)C)cc3)nc2c1,-0.53,19,-2,22,13,0.46

# High-throughput results (PubChem BioAssay)
